Active and inactive are the calls of the source. The calls are words filed in the database; no cut-off is given here.
Experiments:
Mus musculus [1] = species: Mus musculus; assay: Induction of IKK activity in mouse BMDM assessed as GST-IkappaBalpha phosphorylation by immunoprecipitation kinase assay
[2] = molecular target: MAP kinase p38 (Mus musculus) (UniProt P47811+O08911+Q9WUI1+Q9Z1B7); assay: Inhibition of TNF-induced p38 phosphorylation in mouse MEF up to 120 mins by Western blot analysis
PBMC [3] = assay: Inhibition of LPS-induced IkappaBalpha mRNA expression in human PBMC up to 50 uM by Northern blot analysis; assay type: functional, cell-based
BMDM [4] = assay: Inhibition of LPS-induced MCP-1 mRNA expression in mouse BMDM up to 3 hrs by Northern blot analysis; assay type: functional, cell-based
BMDM [5] = assay: Inhibition of heat-killed Staphylococcus aureus-induced B7h mRNA expression in mouse BMDM by Northern blot analysis; assay type: functional
Mus musculus [6] = species: Mus musculus; assay: Effect on IKK activity in LPS-induced mouse BMDM assessed as induction of phosphorylation of p38 treated 2 hrs after LPS challenge measured up to 120 mins by immunoblot analysis
Macrophage [7] = assay: Inhibition of LPS-induced IL-12beta mRNA expression in mouse alveolar macrophages after 90 mins by Northern blot analysis; assay type: functional, cell-based
MEF [8] = assay: Inhibition of LPS-induced RANTES mRNA expression in MEF after 90 mins by Northern blot analysis; assay type: functional, cell-based; conditions: Mus musculus
[9] = molecular target: T1, MAP kinase p38 (Homo sapiens) (UniProt O15264+Q15759+Q16539+P53778); assay: Inhibition of TNF-induced p38 phosphorylation in human bronchial epithelial cells up to 120 mins by Western blot analysis; assay type: cell-based; conditions: Epithelial cell
Epithelial cell [10] = assay: Inhibition of TNF-induced RelA expression in human bronchial epithelial cells up to 120 mins by Western blot analysis; assay type: functional, cell-based
[11] = molecular target: T2, Inhibitor of nuclear factor kappa-B kinase subunit alpha (Homo sapiens) (UniProt O15111); assay: Inhibition of IkappaBalpha in human WI38 cells assessed after 2 hrs by Western blot analysis; assay type: cell-based; conditions: WI-38
T2 sequence (whole entry): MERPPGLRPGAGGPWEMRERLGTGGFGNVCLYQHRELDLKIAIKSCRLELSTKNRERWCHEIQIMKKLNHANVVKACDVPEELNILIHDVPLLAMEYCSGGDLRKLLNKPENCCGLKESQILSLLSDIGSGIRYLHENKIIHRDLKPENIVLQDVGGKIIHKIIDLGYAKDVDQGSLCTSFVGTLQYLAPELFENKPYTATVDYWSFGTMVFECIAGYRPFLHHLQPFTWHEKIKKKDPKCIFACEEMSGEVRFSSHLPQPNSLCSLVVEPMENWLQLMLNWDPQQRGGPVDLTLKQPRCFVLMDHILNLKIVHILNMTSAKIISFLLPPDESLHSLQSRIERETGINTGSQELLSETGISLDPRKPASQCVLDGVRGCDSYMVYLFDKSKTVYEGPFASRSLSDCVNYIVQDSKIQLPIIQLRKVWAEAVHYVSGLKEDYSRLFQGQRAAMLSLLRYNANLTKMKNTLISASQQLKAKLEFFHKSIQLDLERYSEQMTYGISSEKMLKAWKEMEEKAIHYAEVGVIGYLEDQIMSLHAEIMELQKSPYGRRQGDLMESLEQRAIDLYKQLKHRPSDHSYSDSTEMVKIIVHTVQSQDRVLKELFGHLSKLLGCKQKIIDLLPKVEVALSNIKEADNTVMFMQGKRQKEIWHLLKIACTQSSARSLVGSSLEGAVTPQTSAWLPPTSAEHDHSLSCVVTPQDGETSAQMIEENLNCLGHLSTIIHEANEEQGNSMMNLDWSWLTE
Outline: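 WI38 lung fibroblasts and bronchial epithelial cells were stimulated for 2 hours. The same Western blot was probed for PARP cleavage, total IκBα and phosphorylated IκBα.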

Macrophage [12] = assay: Inhibition of LPS-induced RANTES mRNA expression in mouse alveolar macrophages after 90 mins by Northern blot analysis; assay type: functional, cell-based
BMDM [13] = assay: Inhibition of LPS-induced TNF mRNA expression in mouse BMDM up to 3 hrs by Northern blot analysis; assay type: functional, cell-based
Macrophage [14] = assay: Inhibition of LPS-induced IRF-1 mRNA expression in mouse alveolar macrophages after 90 mins by Northern blot analysis; assay type: functional, cell-based
MEF [15] = assay: Inhibition of LPS-induced IkappaBalpha mRNA expression in MEF after 90 mins by Northern blot analysis; assay type: functional, cell-based; conditions: Mus musculus
BMDM [16] = assay: Inhibition of heat-killed Staphylococcus aureus-induced IkappaBalpha mRNA expression in mouse BMDM by Northern blot analysis; assay type: functional
PBMC [17] = assay: Inhibition of LPS-induced TNF mRNA expression in human PBMC up to 50 uM by Northern blot analysis; assay type: functional, cell-based
Macrophage [18] = assay: Inhibition of LPS-induced TNF mRNA expression in mouse C57BL/6 mouse alveolar macrophages up to 50 uM by Northern blot analysis; assay type: functional, cell-based
MEF [19] = assay: Inhibition of TNF-induced IkappaBbeta expression in mouse MEF up to 120 mins by Western blot analysis; assay type: functional, cell-based
Mus musculus [20] = species: Mus musculus; assay: Effect on IKK activity in LPS-induced mouse BMDM assessed as induction of phosphorylation of CREB treated 2 hrs after LPS challenge measured up to 120 mins by immunoblot analysis
Mus musculus [21] = species: Mus musculus; assay: Suppression of LPS-induced TNF expression in C57BL/6 transgenic mouse bearing IkappaBalpha-reporter after 2 hrs by luciferase reporter gene assay; assay type: functional, organism-based
Outline: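 Animals received an injection of vehicle, LPS, C12, or LPS plus C12. Whole-animal bioluminescence was recorded 2 hours after injection as the read-out of reporter activity.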

[22] = molecular target: T1, MAP kinase p38 (Homo sapiens); assay: Inhibition of LPS-induced p38 phosphorylation in human THP1 cells measured up to 120 mins by Western blot analysis; assay type: cell-based; conditions: THP-1
Macrophage [23] = assay: Inhibition of LPS-induced IP-10 mRNA expression in mouse alveolar macrophages after 90 mins by Northern blot analysis; assay type: functional, cell-based
[24] = molecular target: Transcription factor p65 (Mus musculus) (UniProt Q04207); assay: Inhibition of TNF-induced RelA phosphorylation in mouse MEF up to 120 mins by Western blot analysis
Chain of Transcription factor p65 (Mus musculus) (Q04207 whole entry): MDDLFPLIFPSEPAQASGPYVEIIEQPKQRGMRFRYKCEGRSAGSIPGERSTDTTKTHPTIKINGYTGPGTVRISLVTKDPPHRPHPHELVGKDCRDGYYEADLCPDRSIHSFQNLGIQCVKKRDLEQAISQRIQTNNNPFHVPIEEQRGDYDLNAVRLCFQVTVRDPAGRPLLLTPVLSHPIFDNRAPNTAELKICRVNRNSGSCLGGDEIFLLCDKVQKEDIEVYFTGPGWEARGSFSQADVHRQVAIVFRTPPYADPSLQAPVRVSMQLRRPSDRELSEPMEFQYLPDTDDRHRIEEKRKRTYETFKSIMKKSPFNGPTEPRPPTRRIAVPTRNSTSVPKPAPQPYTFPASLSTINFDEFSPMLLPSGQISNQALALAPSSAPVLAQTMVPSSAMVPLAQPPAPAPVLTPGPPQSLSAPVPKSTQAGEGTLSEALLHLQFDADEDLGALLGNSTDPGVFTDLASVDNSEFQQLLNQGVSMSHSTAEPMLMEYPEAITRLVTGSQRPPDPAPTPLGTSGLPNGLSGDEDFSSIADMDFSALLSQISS

BMDM [25] = assay: Inhibition of LPS-induced IkBbeta protein level in mouse BMDM treated 2 hrs after LPS challenge measured up to 120 mins by Western blot analysis; assay type: functional, cell-based
BMDM [26] = assay: Inhibition of LPS-induced IL-12beta mRNA expression in mouse BMDM up to 3 hrs by Northern blot analysis; assay type: functional, cell-based
MEF [27] = assay: Inhibition of TNF-induced RelA expression in mouse MEF up to 120 mins by Western blot analysis; assay type: functional, cell-based
BMDM [28] = assay: Induction of c-jun mRNA expression in mouse BMDM at 50 uM after 2 hrs by Northern blot analysis; assay type: functional
BMDM [29] = assay: Inhibition of LPS-induced c-jun mRNA expression in mouse BMDM up to 3 hrs by Northern blot analysis; assay type: functional, cell-based
Epithelial cell [30] = assay: Inhibition of TNF-induced IkappaBbeta expression in human bronchial epithelial cells up to 120 mins by Western blot analysis; assay type: functional, cell-based
BMDM [31] = assay: Inhibition of LPS-induced IkappaBalpha expression in mouse BMDM measured up to 120 mins by Western blot analysis; assay type: functional, cell-based
BMDM [32] = assay: Inhibition of LPS-induced IkappaBalpha mRNA expression in mouse BMDM up to 3 hrs by Northern blot analysis; assay type: functional, cell-based

CCCCCCCCCC(=O)CC(=O)N[C@H]1CCOC1=O
Activity (Mus musculus [1]): inactive
Activity [2]: Active
Activity (PBMC [3]): Active
Activity (BMDM [4]): Dose-dependent effect
Activity (BMDM [5]): Active
Activity (Mus musculus [6]): Active
Activity (Macrophage [7]): Dose-dependent effect
Activity (MEF [8]): Dose-dependent effect
Activity [9]: Active
Activity (Epithelial cell [10]): Active
Activity [11]: Active
Activity (Macrophage [12]): Dose-dependent effect
Activity (BMDM [13]): Dose-dependent effect
Activity (Macrophage [14]): Dose-dependent effect
Activity (MEF [15]): Dose-dependent effect
Activity (BMDM [16]): Active
Activity (PBMC [17]): Active
Activity (Macrophage [18]): Active
Activity (MEF [19]): Active
Activity (Mus musculus [20]): Active
Activity (Mus musculus [21]): Active
Activity [22]: Active
Activity (Macrophage [23]): Dose-dependent effect
Activity [24]: Active
Activity (BMDM [25]): inactive
Activity (BMDM [26]): Dose-dependent effect
Activity (MEF [27]): Active
Activity (BMDM [28]): Active
Activity (BMDM [29]): Dose-dependent effect
Activity (Epithelial cell [30]): Active
Activity (BMDM [31]): Active
Activity (BMDM [32]): Dose-dependent effect
